Measured values from the RNAGym collection of RNA variant scans (doi:10.1126/science.aae0568).
This sample holds only a part of the variants without activity.

B1: tRNA (parent)
chain: GUUCCGUUGGCGUAAUGGUAACGCGUCUCCCUCCUAAGGAGAAGACUGCGGGUUCGAGUCCCGUACGGAACG

Variants of: B1
Experiment: yeast fitness relative to wild type (ratio to wild type); higher = fitter; tRNA-Arg(CCU), competitive growth, 37 C, YPD
Outline: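 Gene amplicons from the start population and from each of six end populations were read by 100-nucleotide paired-end sequencing. Those end populations came from pooled Saccharomyces cerevisiae strains carrying tRNA-Arg(CCU) gene variants at the native locus, competed in YPD at 37°C for 24 hours. Fitness relative to wild type was worked out from changes in genotype frequencies. Genotypes needed ≥ 100 starting reads, and estimates < 0.5 were set to 0.5.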

Question: For G10A G23C G52A, which yeast fitness is on record?
Answer: Its yeast fitness is 0.565.

Question: For G9C G10A G12C G25C G52C, which yeast fitness is on record?
Answer: Its yeast fitness is no more than 0.5.

Question: For G9C U59A, which yeast fitness is on record?
Answer: Its yeast fitness is 0.737.

Question: Which yeast fitness does the source give for G10A U19A G44C here?
Answer: Its yeast fitness is 0.54.

Question: With G10A G56A C60U as the variant, how does the yeast fitness read?
Answer: Its yeast fitness is no more than 0.5.

Question: For G10C A43U G63C C66A, which yeast fitness is on record?
Answer: Its yeast fitness is no more than 0.5.

Question: Which yeast fitness does the source give for G9C U16G A20G here?
Answer: The yeast fitness was 0.803.

Question: For G9C G12C C31A A40U, which yeast fitness is on record?
Answer: The yeast fitness was no more than 0.5.

Question: For G10A A15G, which yeast fitness is on record?
Answer: Its yeast fitness is 0.782.

Question: Which yeast fitness does the source give for G9C U16G C31A C60A here?
Answer: Its yeast fitness is no more than 0.5.

Question: Which yeast fitness does the source give for G9C C33U here?
Answer: Its yeast fitness is 0.536.

Question: With G10C G12A C33A U35G U47A C55A C61U as the variant, how does the yeast fitness read?
Answer: Its yeast fitness is no more than 0.5.

Question: For G9C A45C A65C, which yeast fitness is on record?
Answer: Its yeast fitness is no more than 0.5.

Question: With G10C A40U U47C G68A as the variant, how does the yeast fitness read?
Answer: Its yeast fitness is no more than 0.5.

Question: With G10A A15C A70U as the variant, how does the yeast fitness read?
Answer: The yeast fitness was no more than 0.5.

Question: Which yeast fitness does the source give for G9C C46U G63A here?
Answer: The yeast fitness was 0.69.

Question: Which yeast fitness does the source give for G10C C55G A69C here?
Answer: Its yeast fitness is no more than 0.5.

Question: With G10A A20C C61A C62U G63U C66A as the variant, how does the yeast fitness read?
Answer: The yeast fitness was 0.646.

Question: Which yeast fitness does the source give for G9C C27G G44A A57G here?
Answer: Its yeast fitness is 0.691.

Question: For G10A U16A G23A C30G G51C, which yeast fitness is on record?
Answer: The yeast fitness was no more than 0.5.

Question: With G10C C22A C24G G51C C62U as the variant, how does the yeast fitness read?
Answer: The yeast fitness was no more than 0.5.

Question: For G10C G25C C55A, which yeast fitness is on record?
Answer: Its yeast fitness is 0.545.

Question: With G10A C27U G56A C60U as the variant, how does the yeast fitness read?
Answer: The yeast fitness was 0.556.

Question: With G10C G18A C30G G44A G48A G58A as the variant, how does the yeast fitness read?
Answer: The yeast fitness was no more than 0.5.

Question: Which yeast fitness does the source give for G10A G17C C30G C33G C61A A65U here?
Answer: The yeast fitness was no more than 0.5.

Question: For G9C U13A U59A, which yeast fitness is on record?
Answer: The yeast fitness was 0.718.

Question: Which yeast fitness does the source give for G10A G23A C34G here?
Answer: The yeast fitness was no more than 0.5.

Question: With G10A U16A G39C as the variant, how does the yeast fitness read?
Answer: Its yeast fitness is no more than 0.5.

Question: Which yeast fitness does the source give for G10A G17C here?
Answer: Its yeast fitness is 0.549.

Question: For G10A G17A, which yeast fitness is on record?
Answer: Its yeast fitness is 0.556.

Question: Which yeast fitness does the source give for G10A A20U C31G C62U here?
Answer: Its yeast fitness is no more than 0.5.

Question: Which yeast fitness does the source give for G10C A43C U47C C55U A69C here?
Answer: Its yeast fitness is no more than 0.5.

Question: For G10A A36U A37G, which yeast fitness is on record?
Answer: The yeast fitness was no more than 0.5.

Question: With G9C G56C as the variant, how does the yeast fitness read?
Answer: Its yeast fitness is 0.514.

Question: Which yeast fitness does the source give for G10A C11A C29A here?
Answer: Its yeast fitness is 0.627.

Question: For G10A A57G G68C, which yeast fitness is on record?
Answer: The yeast fitness was no more than 0.5.

Question: For G10A C11G A69C A70G, which yeast fitness is on record?
Answer: Its yeast fitness is no more than 0.5.

Question: With G10C A40U A57C A65U as the variant, how does the yeast fitness read?
Answer: The yeast fitness was no more than 0.5.

Question: For G9C U19C C31A, which yeast fitness is on record?
Answer: The yeast fitness was no more than 0.5.

Question: With G9U C11A C24G C30G as the variant, how does the yeast fitness read?
Answer: Its yeast fitness is no more than 0.5.

Question: With G10A U16A U35G as the variant, how does the yeast fitness read?
Answer: Its yeast fitness is no more than 0.5.

Question: With G10C C34G G63A A69U A70C as the variant, how does the yeast fitness read?
Answer: Its yeast fitness is no more than 0.5.

Question: For G10A U16A, which yeast fitness is on record?
Answer: Its yeast fitness is 0.708.

Question: For G10A U16C, which yeast fitness is on record?
Answer: Its yeast fitness is 0.777.

Question: For G10A C22G C62U, which yeast fitness is on record?
Answer: The yeast fitness was no more than 0.5.

Question: With G10A U26A C62U as the variant, how does the yeast fitness read?
Answer: Its yeast fitness is 0.529.

Question: Which yeast fitness does the source give for G10A C11G A20G C55G here?
Answer: Its yeast fitness is no more than 0.5.

Question: For G10A G68C, which yeast fitness is on record?
Answer: Its yeast fitness is 0.768.

Question: Which yeast fitness does the source give for G9C U28G A65C here?
Answer: Its yeast fitness is 0.582.

Question: Which yeast fitness does the source give for G9C U19C G48A U64C here?
Answer: The yeast fitness was 0.609.

Question: With G9C G44A C60G as the variant, how does the yeast fitness read?
Answer: The yeast fitness was no more than 0.5.

Question: Which yeast fitness does the source give for G10A A14G U26C A36U G52A here?
Answer: Its yeast fitness is no more than 0.5.

Question: Which yeast fitness does the source give for G10C C33G A36C C46A A65U here?
Answer: The yeast fitness was 0.53.

Question: Which yeast fitness does the source give for G10A U19A A42G U64A here?
Answer: The yeast fitness was 0.612.

Question: Which yeast fitness does the source give for G10A A20C G38A G41A U47A here?
Answer: The yeast fitness was no more than 0.5.

Question: With G10C A14U U19A C22U C49U C66U as the variant, how does the yeast fitness read?
Answer: The yeast fitness was no more than 0.5.

Question: For G10C A37C A43U, which yeast fitness is on record?
Answer: Its yeast fitness is no more than 0.5.

Question: For G10A U19A G41C, which yeast fitness is on record?
Answer: Its yeast fitness is no more than 0.5.

Question: With G10C C30U C66A as the variant, how does the yeast fitness read?
Answer: The yeast fitness was no more than 0.5.

Question: For G9C C27U U47G G50A, which yeast fitness is on record?
Answer: The yeast fitness was no more than 0.5.

Question: For G9C C24U G48C G51A, which yeast fitness is on record?
Answer: Its yeast fitness is no more than 0.5.

Question: Which yeast fitness does the source give for G10C C33A A40U U54A here?
Answer: Its yeast fitness is no more than 0.5.

Question: With G9C C24U U26G A42U G52U as the variant, how does the yeast fitness read?
Answer: Its yeast fitness is no more than 0.5.

Question: With G10C C22A C24G C27U U53A as the variant, how does the yeast fitness read?
Answer: Its yeast fitness is 0.543.

Question: For G9C G10C A36U, which yeast fitness is on record?
Answer: Its yeast fitness is no more than 0.5.

Question: For G10A C49A, which yeast fitness is on record?
Answer: The yeast fitness was 0.521.

Question: Which yeast fitness does the source give for G9C C22A C34A A70G here?
Answer: Its yeast fitness is no more than 0.5.

Question: For G10A G17C C31U C55U C60A, which yeast fitness is on record?
Answer: Its yeast fitness is no more than 0.5.

Question: For G10C C29A C33A C62U, which yeast fitness is on record?
Answer: Its yeast fitness is 0.6.

Question: With G10A G63C A65G as the variant, how does the yeast fitness read?
Answer: Its yeast fitness is no more than 0.5.

Question: With G10C C31A G56A A65G C66A G68C as the variant, how does the yeast fitness read?
Answer: The yeast fitness was no more than 0.5.

Question: For G9U C22U, which yeast fitness is on record?
Answer: The yeast fitness was 0.715.

Question: Which yeast fitness does the source give for G10C C31G here?
Answer: The yeast fitness was 0.631.

Question: Which yeast fitness does the source give for G10C G25A here?
Answer: Its yeast fitness is 0.691.

Question: Which yeast fitness does the source give for G10C G12A C22A C24G U53A here?
Answer: Its yeast fitness is no more than 0.5.

Question: For G10A C33U, which yeast fitness is on record?
Answer: The yeast fitness was 0.592.

Question: With G9C G63A as the variant, how does the yeast fitness read?
Answer: Its yeast fitness is 0.72.

Question: With G10A C27U G67C as the variant, how does the yeast fitness read?
Answer: Its yeast fitness is 0.627.

Question: For G9C C24U U26G C62G A70U, which yeast fitness is on record?
Answer: Its yeast fitness is no more than 0.5.

Question: Which yeast fitness does the source give for G10A A15C G25A C66U here?
Answer: Its yeast fitness is 0.543.

Question: With G9C G39C A45C as the variant, how does the yeast fitness read?
Answer: The yeast fitness was no more than 0.5.

Question: With G9C C22G C33G G63C as the variant, how does the yeast fitness read?
Answer: Its yeast fitness is no more than 0.5.

Question: Which yeast fitness does the source give for G10C C55U here?
Answer: Its yeast fitness is no more than 0.5.
